Screens deposited in PubChem by several laboratories.
Shown are actives, neighbours in structure and some others; about 2.4% of the full set was active somewhere.
TbMetRS inhib: Trypanosoma brucei MetRS inhibition | purified T. brucei MetRS, ATP depletion, Kinase-Glo luminescence | inhibition, % at 11.9 µM | 0.4% of 360,000 active | AID 624268;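 active = inhibition above a per-plate cutoff of the control wells' mean inhibition plus 3 SD, cut at about 5.5% in these data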;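 note: 0% = DMSO wells median and 100% = median of wells with control inhibitor compound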
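Assay system: T. brucei methionyl-tRNA synthetase, purified | Medium: HEPES buffer with MgCl2, KCl, DTT, spermine, BSA, pyrophosphatase | Compound: 11.9 µM single point | Incubation: 15 min enzyme-compound preincubation, 2 h reaction, 10 min detection, 25 °C | Measured by: Kinase-Glo luciferase luminescence reporting remaining unconsumed ATP | Measure: % inhibition normalized to control-well medians | Replication: Singlicate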
H9c2 TAG inh: reduces triacylglycerol accumulation in H9c2 cells; inhibition, % at 12.5 µM; Nile Red lipid (TAG) fluorescence; cells loaded with 200 µM oleic acid; 0.66% of 230,000 active;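 active = pattern-corrected inhibition of lipid staining of at least 50% with the nuclear-stain viability signal not falling by more than 50%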;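 note: 0% = DMSO wells and 100% = triacsin C control wells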
MC4R ag barr: activates human MC4R beta-arrestin recruitment; U2OS MC4R beta-arrestin complementation, luminescence; percent of melanotan II response, DMSO zero; 0.98% of 360,000 active; P32245; activation, % at 8.9 µM; AID 540308;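 active = activation above a per-plate cutoff, the mean activation of sample wells on that plate plus 3 SD, cut at about 8% in these data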
Target sequence (P32245 whole entry, looked up): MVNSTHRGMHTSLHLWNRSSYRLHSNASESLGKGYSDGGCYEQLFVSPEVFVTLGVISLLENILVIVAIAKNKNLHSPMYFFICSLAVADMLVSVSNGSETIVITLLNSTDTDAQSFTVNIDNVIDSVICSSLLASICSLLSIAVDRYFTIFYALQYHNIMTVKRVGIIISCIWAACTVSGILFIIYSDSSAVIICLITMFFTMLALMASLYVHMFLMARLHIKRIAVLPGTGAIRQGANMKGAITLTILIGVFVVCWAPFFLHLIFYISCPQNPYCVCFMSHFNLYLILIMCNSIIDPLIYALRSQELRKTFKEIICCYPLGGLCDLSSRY
NTR1 agonist: agonists of human neurotensin receptor NTR1; P30989; NTR1-U2OS beta-arrestin-GFP spot imaging, agonist mode; activation, % at 20 µM; 0.17% of 330,000 active;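 active = activation at or above 40% of the spot to cytoplasm intensity ratio, with at least 20 cells analyzed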;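 note: 0% = DMSO without peptide and 100% = 100 nM NTR1 peptide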
Target sequence (P30989 whole entry, looked up): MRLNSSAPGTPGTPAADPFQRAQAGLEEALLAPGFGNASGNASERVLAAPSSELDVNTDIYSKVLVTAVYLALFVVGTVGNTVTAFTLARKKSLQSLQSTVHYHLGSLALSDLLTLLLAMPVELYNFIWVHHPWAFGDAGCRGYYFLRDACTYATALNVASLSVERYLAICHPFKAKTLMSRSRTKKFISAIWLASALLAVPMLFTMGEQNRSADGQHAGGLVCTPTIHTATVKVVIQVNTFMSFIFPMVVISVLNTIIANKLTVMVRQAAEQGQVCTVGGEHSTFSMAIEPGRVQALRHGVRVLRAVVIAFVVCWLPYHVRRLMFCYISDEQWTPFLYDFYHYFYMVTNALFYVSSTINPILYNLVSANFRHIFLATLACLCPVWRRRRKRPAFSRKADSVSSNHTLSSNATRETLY
MC4R antagonist: blocks human MC4R cAMP signaling. P32245. 0.48% of 360,000 active. inhibition, % at 6.5 µM. MC4R-expressing cells, MTII-stimulated cAMP, LANCE TR-FRET. AID 540295;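 active = inhibition above its plate's cutoff, the mean of tested wells on that plate plus 3 SD, cut at about 29% in these data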;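 note: 0% = Melanotan II alone and 100% = Melanotan II plus saturating MCL0020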
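Material: human MC4R-expressing U2OS cells. Probe or stimulus: Melanotan II challenge. Dosing: 6.5 µM single dose. Times: 30-min compound, 1-h challenge, 1-h detection, room temperature. Technique: TR-FRET with Eu-cAMP and labeled anti-cAMP, 671 nm. Replication: singlicate.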
aDG glyco act: alpha-DG glycosylation activation; 0.22% of 360,000 active; activation, % at 10 µM; Pro5-aDG cells, alpha-DG glycosylation AlphaScreen (IIH6); 0% Pro5, 100% B10-LARGE cell signal;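 active = activation of at least 8% versus controls, or a plate z-score of at least 8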;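 note: Pro5 are CHO cells carrying HIG-tagged alpha-DG that lacks glycosylation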
cAMP nonselect: counter-screen for MC4R antagonists: nonselective cAMP signaling inhibitors | 26% of 1,600 active | parental U2OS, forskolin cAMP, LANCE TR-FRET | inhibition, % at 6.5 µM | shares compounds with MC4R antagonist;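 active = mean inhibition over triplicates above the low-control well mean plus 3 SD, set per campaign, cut at about 13% in these data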;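 note: signal is single emission at 671 nm which falls as cellular cAMP rises; 0% = forskolin-stimulated wells and 100% = buffer without forskolin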
MC4R antag conf: human MC4R cAMP antagonism confirmation; shares compounds with MC4R antagonist; MC4R-expressing cells, MTII-stimulated cAMP, TR-FRET; inhibition, % at 6.5 µM; 27% of 1,600 active; AID 602195; in the data active = inhibition above about 29%;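 note: 0% = agonist stimulated wells alone and 100% = agonist stimulated wells plus saturating reference antagonist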
* marks the source's active call; other numbers are inactive results; nt = no result given.

SMILES	TbMetRS inhib	H9c2 TAG inh	MC4R ag barr	NTR1 agonist	MC4R antagonist	aDG glyco act	cAMP nonselect	MC4R antag conf
O=C(CCN1CCOCC1)c1ccc2c(c1)OCCO2	-0.2	-4.4	-0.6	1.2	30.3*	1.6	6.8	23.5
COc1ccc(-c2csc(NC(=O)c3c(OC)cccc3OC)n2)cc1	0.1	nt	0.1	-0.5	16.1	0.0	nt	nt
Cc1ccccc1OCc1nnc(SC(C)C(=O)O)n1-c1ccccc1 (centres undefined)	0.0	-22.0	-1.0	nt	42.3*	0.0	-1.6	-14.3
CCC(=O)N1CCC1(C)C(=O)NCc1ccc(SC)cc1 (centres undefined)	-0.2	5.0	-0.5	nt	-1.1	0.0	nt	nt
CCc1nc2c(OCC(=O)C(C)(C)C)cccn2c1N(C=O)Cc1ccc(OC)cc1	-0.3	-1.5	0.8	nt	5.0	0.0	nt	nt
Cc1ccc(-n2c(=O)[nH]c3c(C(N)=O)nc(C(C)C)nc32)cc1	-0.6	nt	5.5	2.3	20.2	0.0	nt	nt
Cc1ccc(S(=O)(=O)n2cccc2/C=C/[N+](=O)[O-])cc1	-0.4	16.9	-1.6	nt	38.2*	-0.1	7.1	4.5
COc1ccc2c(c1)CCC1(C)CC(=O)C(Br)=C21 (centres undefined)	-0.3	-3.0	-0.4	nt	39.5*	-0.1	33.7*	52.7*
COc1ccc2c(c1)c(CC(=O)Nc1ccc(C(C)=O)cc1)c(C)n2C(=O)c1ccc(Cl)cc1	0.5	nt	-0.1	-1.6	29.2*	0.1	-0.4	7.3
O=C1CN(C(=O)Cn2ncc(Cl)c(Cl)c2=O)c2ccccc2N1	-0.1	69.3*	2.1	nt	44.5*	-0.3	20.1*	30.3*
Cc1cccc(C)c1N1CCN(c2n[nH]c(N)n2)CC1	-0.5	-9.0	-1.4	1.0	13.2	-0.3	nt	nt
COC(=O)C1(C)CCc2cc(OC)ccc2C1=O (centres undefined)	0.0	nt	-2.9	0.6	-5.1	-0.1	nt	nt
CC(=O)N[C@@H]1C=C[C@@H](CC(=O)NCc2ccc(Cl)cc2)O[C@@H]1CO	-0.3	nt	nt	nt	nt	-0.1	nt	nt
Cc1ccc(-c2nnc3n2N=C(c2ccc(Br)cc2)CS3)cc1	-0.5	nt	7.6	9.7	1.1	-0.1	nt	nt
CC(C)C[C@@H]1COc2cccc(N(C)CCO)c2S(=O)(=O)N1	-0.7	nt	nt	nt	nt	0.3	nt	nt
CCOCc1nc(N)nc(N)c1-c1cccc(Cl)c1	0.2	-19.1	-1.2	nt	31.1*	0.0	-0.9	-0.4
FC(F)Oc1ccc(-n2cc(-c3ccc(Cl)cc3)[n+]3c2CCCCC3)cc1	0.1	-23.6	-1.1	0.6	28.7*	-0.1	-1.3	-5.2
N#Cc1c(-c2ccc(Br)cc2)cc(-c2cccnc2)nc1N	-0.8	nt	-0.8	0.6	7.1	4.0	nt	nt
COC(=O)[C@]12CCCCC=C1N(Cc1ccc3c(c1)OCO3)C(=O)[C@H](CC(=O)NCCCCc1ccccc1)C2	-0.9	nt	nt	nt	nt	0.0	nt	nt
NC(c1ccccc1)c1csc(Nc2ccc(C(=O)c3ccccc3)cc2)n1 (centres undefined)	0.2	20.7	2.1	nt	5.8	2.9	nt	nt
CN(C)CCNc1ncnc2c1ncn2[C@H]1CN(Cc2ccc(Cl)cc2)C[C@@H](CO)O1	0.6	2.0	-1.9	nt	17.0	0.0	nt	nt
CC(C)(C)OC(=O)CNC(=O)c1[nH]cnc1C(=O)NCC(=O)OCc1ccccc1	-0.4	1.0	1.4	13.6	41.9*	-0.5	2.8	8.1
CCCNC(=O)OC1CC2CC1[C@H]1CCCCN1C2=O (some centres undefined)	-2.1	nt	nt	nt	nt	-0.1	nt	nt
CC(C)CCn1nc(C(=O)Nc2nc3c(s2)CCCC3)c2ccccc2c1=O	-0.8	23.5	3.6	6.2	33.0*	-0.5	-0.6	13.9
COC(=O)c1ccc2nc(-c3ccco3)c(Cc3ccc(OC)cc3C)n2c1	-0.5	nt	nt	nt	nt	0.3	nt	nt
SMILES	TbMetRS inhib	H9c2 TAG inh	MC4R ag barr	NTR1 agonist	MC4R antagonist	aDG glyco act	cAMP nonselect	MC4R antag conf
COC(=O)c1ccccc1C(=O)c1cccc2ccccc12	-0.9	nt	-1.2	1.2	5.3	0.1	nt	nt
Cn1c(=O)[nH]c(=O)c2c1nc(Br)n2CC(O)COc1ccc(Cl)cc1 (centres undefined)	0.2	3.4	1.6	3.8	30.8*	-0.3	-3.8	-2.2
C[C@H](NC(=O)[C@@H]1CCCN1C(=O)[C@@H]1CCCN1)c1ccccc1	-1.4	nt	nt	nt	nt	-0.1	nt	nt
Cc1c(Cl)cccc1N1C(=O)C(N2C(=O)c3cccc([N+](=O)[O-])c3C2=O)C1c1cccs1 (centres undefined)	-0.6	nt	-4.4	9.8	34.8*	0.2	-6.5	-3.7
COc1ccc(-c2cc(-c3ccccc3)c(C#N)c(S(C)(=O)=O)n2)cc1	-2.8	14.8	-0.5	11.0	30.0*	-0.5	16.7*	48.4*
COc1cc(CN2CCCC(N3CCN(c4ccc(F)cc4)CC3)C2)ccc1F (centres undefined)	-0.1	nt	0.9	2.5	30.3*	-0.1	0.3	4.6
Cc1ccccc1S(=O)(=O)NC(=O)C1(C)CCN1C(=O)CCc1ccc(Cl)cc1Cl (centres undefined)	-0.1	11.3	-1.1	nt	-3.7	-0.1	nt	nt
O=C(Cn1ncc(Cl)c(Cl)c1=O)NCC1CCCCC1	0.8	nt	0.4	nt	57.9*	-0.5	32.9*	56.2*
NC(=O)c1ccc(NCC2COc3ccccc3O2)c([N+](=O)[O-])c1 (centres undefined)	0.3	-16.0	-0.8	1.7	36.1*	0.5	-1.7	-3.1
CN(Cc1c(F)cccc1Cl)C(=O)CCc1c[nH]c2ccccc12	-0.2	nt	-2.3	1.2	29.2*	-0.1	3.4	1.4
COc1ccccc1-c1cc(SC)c(C#N)c(=O)o1	-0.2	4.3	-2.2	2.4	49.6*	-0.3	23.1*	38.5*
CCCCNC(=O)C[C@@H]1C[C@@]2(C(=O)OCC)CCCC=C2N(CCC2=CCCCC2)C1=O	0.1	nt	nt	nt	nt	0.0	nt	nt
Cc1cc(NC(=O)CSc2nc(-c3cccnc3)ccc2C#N)no1	-0.8	19.2	0.1	-0.7	10.8	0.5	nt	nt
O=C(Cn1ncc(Cl)c(Cl)c1=O)NC1CCCCC1	0.2	28.7	-0.9	21.8	47.2*	-0.2	28.9*	72.0*
